Several values for one entry are separate records, joined by “and”; a condition that tells them apart may be missing. Equal entries are not always repeated.
Assays:
Somatostatin receptor = assay: Binding affinity for SRIF (somatostatin) receptor; format: protein assay
1A9/ptx-22 [1] = assay: (§1) Inhibitory concentration against beta-tubulin mutant 1A9PTX22 cell line; format: functional, cell-based; details: Homo sapiens
1A9/ptx-22 [2] = assay: as §1; format: functional, cell-based; details: Homo sapiens; remark: listed apart in the source
1A9/ptx-10 [3] = assay: (§2) Inhibitory concentration against beta-tubulin mutant 1A9PTX10 cell growth; format: functional, cell-based; details: Homo sapiens
1A9 [4] = assay: Inhibitory concentration against ovarian carcinoma 1A9 cell growth; format: functional, cell-based; details: Homo sapiens
1A9/ptx-10 [5] = assay: as §2; format: functional, cell-based; details: Homo sapiens; remark: listed apart in the source
Nucleic Acid = assay: Binding affinity towards DNA extracted from MOLT-4 cells; format: cell-free; details: Homo sapiens
1A9 [6] = assay: Cytotoxicity against 1A9 human ovarian carcinoma cells; format: functional, cell-based
OVCAR-3 = assay: Cytotoxicity by measuring inhibitory concentration against ovcar-3 tumor cell line; format: functional, cell-based, Homo sapiens
[7] = molecular target: Tubulin beta-4B chain (Homo sapiens) (UniProt P68371); assay: Percent […] of tubulin by the compound; format: functional
In short: (§3)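 Tubulin polymerization was read as percent polymerization, with test drug at 100 µM and a 90 min incubation.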

Bacteria = assay: Minimum inhibitory concentration against bacterial strains; format: functional
[8] = molecular target: Tubulin beta-4B chain (Homo sapiens) (UniProt P68371); assay: (§4) Tubulin polymerization at a concentration of 100 uM incubated for 90 minutes; format: functional; in short: as §3
[9] = molecular target: Tubulin beta-4B chain (Homo sapiens) (UniProt P68371); assay: as §4; in short: as §3

Tubulin beta-4B chain (Homo sapiens), sequence (P68371 whole entry): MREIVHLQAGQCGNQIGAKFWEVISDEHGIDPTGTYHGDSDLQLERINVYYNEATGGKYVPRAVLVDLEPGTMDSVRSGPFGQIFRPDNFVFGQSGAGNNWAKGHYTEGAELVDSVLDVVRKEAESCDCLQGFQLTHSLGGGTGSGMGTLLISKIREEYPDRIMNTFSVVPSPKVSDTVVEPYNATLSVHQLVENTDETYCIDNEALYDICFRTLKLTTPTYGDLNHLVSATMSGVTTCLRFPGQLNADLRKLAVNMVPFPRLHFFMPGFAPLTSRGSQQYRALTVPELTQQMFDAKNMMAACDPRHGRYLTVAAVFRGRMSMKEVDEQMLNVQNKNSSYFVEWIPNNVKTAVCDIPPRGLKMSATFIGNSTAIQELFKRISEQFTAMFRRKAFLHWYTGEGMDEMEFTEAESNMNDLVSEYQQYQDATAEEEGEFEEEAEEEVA

Structure (SMILES) | IC50 (1A9/ptx-22 [1]) [nM] | IC50 (1A9/ptx-22 [2]) [nM] | IC50 (1A9/ptx-10 [3]) [nM] | IC50 (1A9 [4]) [nM] | IC50 (1A9/ptx-10 [5]) [nM] | further results
OCCCCCNCC1OC(OCCc2cc3ccccc3[nH]2)C(OCc2ccccc2)CC1OCc1ccccc1 (centres undefined) | – | – | – | – | – | IC50 (Somatostatin receptor): 10 µM
C/C(=C\c1ccc(C)cn1)[C@@H]1C[C@@H]2C[C@H]2CCC[C@H](C)[C@H](O)[C@@H](C)C(=O)C(C)(C)CCC(=O)O1 | 1.4 | 1.4 | 5.9 | 0.6 | 5.9 | –
CSc1nc(/C=C(\C)[C@@H]2C[C@@H]3C[C@H]3CCC[C@H](C)[C@H](O)[C@@H](C)C(=O)C(C)(C)CCC(=O)O2)cs1 | 0.8 | 0.8 | 3.2 | 1.2 | 3.2 | –
CCNC1COC(OC2C(OC)OC(C)C(NOC3CC(O)C(SC(=O)c4c(C)c(C)c(OC5OC(C)C(O)C(OC)C5O)c(OC)c4OC)C(C)O3)C2O)CC1OC (centres undefined) | – | – | – | – | – | K obs (Nucleic Acid): 38 µM
NCCCCCCOC[C@@H]1O[C@@H](OCCc2cc3ccccc3[nH]2)[C@@H](OCc2ccccc2)[C@@H](OCc2ccccc2)[C@@H]1OCc1ccccc1 | – | – | – | – | – | IC50 (Somatostatin receptor): 11 µM
C/C(=C\c1ccc(C)cn1)[C@@H]1C[C@@H]2C[C@@]2(C)CCC[C@H](C)[C@H](O)[C@@H](C)C(=O)C(C)(C)CCC(=O)O1 | 5.6 | 5.6 | 10.9 | 1.74 | 10.9 | –
CC/C=C\C=C/C(=O)N/C=C/C[C@H]1C[C@H]2C[C@H](O)C[C@H](Cc3cccc(O)c3C(=O)O1)O2 [APICULAREN A] | – | – | – | – | – | IC50 (1A9 [6]): 0.78 nM
CC(=O)OC1C(=O)[C@@]2(C)[C@H]([C@H](OC(=O)c3ccc4ccccc4c3)[C@]3(O)C[C@H](OC(=O)[C@H](O)[C@@H](NC(=O)c4ccccc4)c4ccccc4)C(C)=C1C3(C)C)[C@]1(OC(C)=O)CO[C@@H]1C[C@@H]2O (some centres undefined) | – | – | – | – | – | IC50 (OVCAR-3; ovcar-3): > 11000 µM
C/C(=C\c1ccccn1)[C@@H]1C[C@@H]2O[C@]2(C)CCC[C@H](C)[C@H](O)[C@@H](C)C(=O)C(C)(C)[C@@H](O)CC(=O)O1 | 0.15 | 0.15 | 1 | 0.1 | 1 | TP [7]: 79.5%
Cc1cccc(C)c1SSCCNC(=O)/C(Cc1cc(F)cc(F)c1)=N/O | – | – | – | – | – | MIC (Bacteria): 0.28 ug m/L
CCNC1COC(OC2C(OC)OC(C)C(NOC3CC(O)C(SC(=O)c4c(C)cc(OC5OC(C)C(O)C(OC)C5O)c(OC)c4OC)C(C)O3)C2O)CC1OC (centres undefined) | – | – | – | – | – | K obs (Nucleic Acid): 180 µM
O=C(NCCSSCCNC(=O)/C(Cc1ccc(O)c(Br)c1)=N/O)/C(Cc1ccc(O)c(Br)c1)=N/O [PSAMMAPLIN A] | – | – | – | – | – | MIC (Bacteria): 4.85 ug m/L
NCCCCCOC[C@@H]1O[C@@H](OCCc2cc3ccccc3[nH]2)[C@@H](OCc2ccccc2)[C@@H](OCc2ccccc2)[C@@H]1OCc1ccccc1 | – | – | – | – | – | IC50 (Somatostatin receptor): 15 µM
NCCCCCCOCC1OC(OCCc2cc3ccccc3[nH]2)C(OCc2ccccc2)CC1OCc1ccccc1 (centres undefined) | – | – | – | – | – | IC50 (Somatostatin receptor): 6.6 µM
O=C(/C=C/c1ccccc1)N/C=C/C[C@H]1C[C@H]2C[C@H](O)C[C@H](Cc3cccc(O)c3C(=O)O1)O2 | – | – | – | – | – | IC50 (1A9 [6]): 50 nM
CC(=O)OC1C(=O)[C@@]2(C)[C@H]([C@H](OC(=O)c3ccc(N(C)C)cc3)[C@]3(O)C[C@H](OC(=O)[C@H](O)[C@@H](NC(=O)c4ccccc4)c4ccccc4)C(C)=C1C3(C)C)[C@]1(OC(C)=O)CO[C@@H]1C[C@@H]2O (some centres undefined) | – | – | – | – | – | IC50 (OVCAR-3; Homo sapiens, OVCAR-3): 2.21 µM; IC50 (OVCAR-3; ovcar-3): 2.2 µM
C/C(=C\c1csc(C)n1)[C@@H]1C[C@@H]2C[C@@H]2CCC[C@H](C)[C@H](O)[C@@H](C)C(=O)C(C)(C)[C@@H](O)CC(=O)O1 | 2 | 2 | 9 | 0.25 | 9 | –
CSc1nc(/C=C(\C)[C@@H]2C[C@@H]3C[C@@]3(C)CCC[C@H](C)[C@H](O)[C@@H](C)C(=O)C(C)(C)CCC(=O)O2)cs1 | 11.5 | 11.5 | 5.7 | 3.5 | 5.7 | –
C/C(=C\c1csc(C)n1)[C@@H]1C[C@@H]2O[C@]2(CF)CCC[C@H](C)[C@H](O)[C@@H](C)C(=O)C(C)(C)[C@@H](O)CC(=O)O1 | 0.2 | 0.2 | 0.4 | 0.2 | 0.4 | TP [7]: 93%
CC(=O)O[C@@H]1C2=C(C)[C@@H](OC(=O)[C@H](O)[C@@H](NC(=O)c3ccccc3)c3ccccc3)C[C@@](O)([C@@H](OC(=O)c3ccccc3)c3ccccc3[C@H]1OC(C)=O)C2(C)C | – | – | – | – | – | IC50 (OVCAR-3; ovcar-3): 0.028 µM and 0.28 µM
CCNC1COC(OC2C(OC)OC(C)C(NOC3CC(O)C(SC(=O)c4c(C)c(Cl)c(OC5OC(C)C(O)C(OC)C5O)c(OC)c4OC)C(C)O3)C2O)CC1OC (centres undefined) | – | – | – | – | – | K obs (Nucleic Acid): 32 µM
CO[C@]12C=C[C@](C)(O1)[C@@H](OC(=O)/C=C/c1csc(C)n1)C[C@H]1C(C)=CC[C@H](C(C)C)[C@H]1/C=C\2COC1OCC(O)C(O)C1OC(C)=O (some centres undefined) | – | – | – | – | – | TP [8]: 56%; TP [9]: 56%

From ChEMBL document CHEMBL1143652, “Joys of molecules. 2. Endeavors in chemical biology and medicinal chemistry” (J Med Chem, 2005)
